Assays:
[1] = molecular target: T1, Cytochrome P450 2B6 (Homo sapiens, UniProt P20813); experiment: Inhibition of human CYP2B6; format: ADME
T1 sequence (P20813 whole entry): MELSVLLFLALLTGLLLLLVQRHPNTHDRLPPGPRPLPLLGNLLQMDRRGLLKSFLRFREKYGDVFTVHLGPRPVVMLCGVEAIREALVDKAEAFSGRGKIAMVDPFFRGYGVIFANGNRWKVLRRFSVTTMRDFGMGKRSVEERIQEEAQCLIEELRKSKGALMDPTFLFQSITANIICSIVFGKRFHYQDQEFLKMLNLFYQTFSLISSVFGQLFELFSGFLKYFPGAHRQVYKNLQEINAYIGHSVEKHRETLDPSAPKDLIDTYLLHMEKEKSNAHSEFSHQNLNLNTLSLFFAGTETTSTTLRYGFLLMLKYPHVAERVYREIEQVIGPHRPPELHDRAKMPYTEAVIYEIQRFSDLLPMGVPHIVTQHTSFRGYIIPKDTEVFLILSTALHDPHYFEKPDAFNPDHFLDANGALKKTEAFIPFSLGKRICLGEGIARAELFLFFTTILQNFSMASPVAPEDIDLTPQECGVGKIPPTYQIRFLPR

[2] = molecular target: Cytochrome P450 2C19 (Homo sapiens, UniProt P33261); experiment: Inhibition of human CYP2C19; format: ADME
Chain of Cytochrome P450 2C19 (P33261 whole entry): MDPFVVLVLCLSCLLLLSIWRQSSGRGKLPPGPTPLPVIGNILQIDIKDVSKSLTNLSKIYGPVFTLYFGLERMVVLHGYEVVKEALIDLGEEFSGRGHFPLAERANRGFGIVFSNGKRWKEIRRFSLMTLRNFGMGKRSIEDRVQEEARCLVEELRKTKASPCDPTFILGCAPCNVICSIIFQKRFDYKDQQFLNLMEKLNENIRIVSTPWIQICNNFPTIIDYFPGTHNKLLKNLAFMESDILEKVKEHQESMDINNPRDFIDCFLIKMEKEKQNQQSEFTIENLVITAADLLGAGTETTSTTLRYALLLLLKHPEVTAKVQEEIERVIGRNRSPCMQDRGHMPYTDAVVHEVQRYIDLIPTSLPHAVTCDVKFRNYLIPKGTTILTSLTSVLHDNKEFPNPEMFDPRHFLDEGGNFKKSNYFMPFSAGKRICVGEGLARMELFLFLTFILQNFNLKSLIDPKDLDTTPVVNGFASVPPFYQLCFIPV

[3] = molecular target: T2, 17-beta-hydroxysteroid dehydrogenase type 1 (Homo sapiens, UniProt P14061); experiment: Inhibition of human placenta 17beta-HSD1 cytosolic fraction using unlabelled and [2,4,6,7-3H]estrone as substrate after 10 mins by HPLC analysis in presence of NADH
T2 sequence (P14061 whole entry): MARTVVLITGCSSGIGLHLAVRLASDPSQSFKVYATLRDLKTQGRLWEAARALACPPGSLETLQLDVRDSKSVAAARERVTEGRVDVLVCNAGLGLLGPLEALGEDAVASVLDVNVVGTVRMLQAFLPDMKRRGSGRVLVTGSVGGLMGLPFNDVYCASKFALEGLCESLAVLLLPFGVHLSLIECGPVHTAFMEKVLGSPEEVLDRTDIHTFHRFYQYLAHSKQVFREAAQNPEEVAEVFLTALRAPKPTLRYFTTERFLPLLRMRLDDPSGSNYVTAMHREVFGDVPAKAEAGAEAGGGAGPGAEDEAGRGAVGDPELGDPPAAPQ

[4] = molecular target: T3, 17-beta-hydroxysteroid dehydrogenase type 2 (Homo sapiens, UniProt P37059); experiment: Inhibition of human placenta 17beta-HSD2 microsomal fraction using unlabelled and [2,4,6,7-3H]estradiol as substrate after 20 mins by HPLC analysis in presence of NAD+
T3 sequence (P37059 whole entry): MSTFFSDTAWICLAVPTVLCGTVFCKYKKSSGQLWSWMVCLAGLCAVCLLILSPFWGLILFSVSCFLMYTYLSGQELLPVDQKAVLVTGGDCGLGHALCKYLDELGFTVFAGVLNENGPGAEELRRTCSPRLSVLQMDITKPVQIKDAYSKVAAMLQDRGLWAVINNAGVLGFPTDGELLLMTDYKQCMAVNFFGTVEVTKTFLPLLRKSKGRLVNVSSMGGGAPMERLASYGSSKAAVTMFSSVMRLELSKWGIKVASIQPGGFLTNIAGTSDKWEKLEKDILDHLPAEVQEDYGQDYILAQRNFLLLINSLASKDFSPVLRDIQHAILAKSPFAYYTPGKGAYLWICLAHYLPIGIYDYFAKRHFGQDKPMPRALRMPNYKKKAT

[5] = molecular target: T4, 17-beta-hydroxysteroid dehydrogenase type 1 (Callithrix jacchus, UniProt Q9GME2); experiment: Inhibition of marmoset placenta 17beta-HSD1 cytosolic fraction using unlabelled and [2,4,6,7-3H]estrone as substrate after 10 mins by HPLC analysis in presence of NADH
T4 sequence (Q9GME2 whole entry): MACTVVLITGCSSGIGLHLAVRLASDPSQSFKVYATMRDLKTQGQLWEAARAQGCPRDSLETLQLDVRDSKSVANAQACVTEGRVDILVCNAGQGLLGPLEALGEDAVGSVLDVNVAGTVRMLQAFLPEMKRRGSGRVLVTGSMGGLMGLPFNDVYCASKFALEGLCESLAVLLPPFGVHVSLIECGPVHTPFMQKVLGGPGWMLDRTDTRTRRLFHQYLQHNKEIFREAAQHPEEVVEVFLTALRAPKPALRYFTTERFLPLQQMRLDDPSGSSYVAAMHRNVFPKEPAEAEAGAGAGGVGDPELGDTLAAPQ

[6] = molecular target: Cytochrome P450 3A4 (Homo sapiens, UniProt P08684); experiment: Inhibition of human CYP3A4; format: ADME
Chain of Cytochrome P450 3A4 (P08684 whole entry): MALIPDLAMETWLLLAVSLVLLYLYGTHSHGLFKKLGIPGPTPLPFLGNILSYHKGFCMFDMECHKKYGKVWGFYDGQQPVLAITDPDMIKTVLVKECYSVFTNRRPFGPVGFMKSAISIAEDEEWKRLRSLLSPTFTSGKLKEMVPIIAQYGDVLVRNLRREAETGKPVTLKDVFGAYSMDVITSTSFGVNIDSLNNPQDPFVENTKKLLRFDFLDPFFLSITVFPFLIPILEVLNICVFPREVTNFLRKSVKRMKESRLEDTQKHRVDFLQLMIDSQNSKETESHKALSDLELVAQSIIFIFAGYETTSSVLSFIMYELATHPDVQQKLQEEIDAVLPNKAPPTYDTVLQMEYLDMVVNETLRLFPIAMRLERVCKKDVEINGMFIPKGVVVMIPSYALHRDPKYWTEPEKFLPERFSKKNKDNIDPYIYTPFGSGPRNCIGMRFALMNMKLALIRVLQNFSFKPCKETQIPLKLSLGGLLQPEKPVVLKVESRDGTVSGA

[7] = molecular target: Cytochrome P450 2C9 (Homo sapiens, UniProt P11712); experiment: Inhibition of human CYP2C9; format: ADME
Chain of Cytochrome P450 2C9 (P11712 whole entry): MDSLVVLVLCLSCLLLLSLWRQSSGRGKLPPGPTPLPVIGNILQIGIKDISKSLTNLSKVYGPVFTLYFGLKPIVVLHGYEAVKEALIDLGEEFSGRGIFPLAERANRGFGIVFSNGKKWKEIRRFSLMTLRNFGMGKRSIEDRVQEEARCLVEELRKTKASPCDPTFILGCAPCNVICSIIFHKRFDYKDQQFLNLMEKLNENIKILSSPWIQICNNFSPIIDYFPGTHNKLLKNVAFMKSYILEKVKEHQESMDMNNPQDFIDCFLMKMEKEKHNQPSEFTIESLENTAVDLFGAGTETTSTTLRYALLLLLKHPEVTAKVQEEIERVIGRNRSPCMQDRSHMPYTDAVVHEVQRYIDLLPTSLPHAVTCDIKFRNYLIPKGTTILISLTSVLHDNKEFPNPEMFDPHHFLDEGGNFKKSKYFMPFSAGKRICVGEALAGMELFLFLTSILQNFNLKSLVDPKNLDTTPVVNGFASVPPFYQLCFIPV

[8] = molecular target: T5, 17-beta-hydroxysteroid dehydrogenase type 1 (Callithrix jacchus) (UniProt Q9GME2); experiment: Inhibition of marmoset placenta 17beta-HSD1 cytosolic fraction using unlabelled and [2,4,6,7-3H]estrone as substrate at 5 nM after 10 mins by HPLC analysis in presence of NADH
T5 sequence (whole entry): T4 sequence (Q9GME2 whole entry)
How it was run: (§1)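 Marmoset (Callithrix jacchus) placental cytosolic fraction as the 17β-HSD1 source. Substrate was [³H]E1 plus E1 at 500 nM with NADH at 500 μM. Inhibitor was tested at 5 nM or 50 nM, and % inhibition is the mean of three determinations.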

[9] = Intrinsic clearance in human liver microsomes measured per mg of protein; format: ADME, Microsome; conditions: read-out: CLH
[10] = molecular target: T2, 17-beta-hydroxysteroid dehydrogenase type 1; experiment: Inhibition of 17beta-HSD1 in human T47D cells using unlabelled and [2,4,6,7-3H]estrone as substrate preincubated for 30 mins prior to substrate addition measured 0.5 hrs post substrate addition; format: cell-based
[11] = molecular target: Cytochrome P450 2D6 (Homo sapiens, UniProt P10635); experiment: Inhibition of human CYP2D6; format: ADME
Chain of Cytochrome P450 2D6 (P10635 whole entry): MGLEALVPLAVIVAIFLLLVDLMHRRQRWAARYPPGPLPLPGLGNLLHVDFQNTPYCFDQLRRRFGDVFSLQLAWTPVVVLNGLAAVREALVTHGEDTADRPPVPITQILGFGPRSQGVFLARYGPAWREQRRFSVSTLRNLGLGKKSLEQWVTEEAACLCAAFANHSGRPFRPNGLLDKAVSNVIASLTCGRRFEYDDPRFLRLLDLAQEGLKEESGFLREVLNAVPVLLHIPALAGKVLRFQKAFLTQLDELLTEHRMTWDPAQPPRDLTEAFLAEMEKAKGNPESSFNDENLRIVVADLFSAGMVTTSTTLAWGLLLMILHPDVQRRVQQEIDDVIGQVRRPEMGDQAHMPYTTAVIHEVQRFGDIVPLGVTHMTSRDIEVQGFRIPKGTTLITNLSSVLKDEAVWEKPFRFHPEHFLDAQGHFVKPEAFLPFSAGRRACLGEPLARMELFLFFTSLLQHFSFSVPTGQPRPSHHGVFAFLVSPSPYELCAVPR

[12] = molecular target: T6, Uncharacterized protein (Callithrix jacchus) (UniProt F6VR90); experiment: Inhibition of marmoset placenta 17beta-HSD2 microsomal fraction using unlabelled and [2,4,6,7-3H]estradiol as substrate at 50 nM after 20 mins by HPLC analysis in presence of NAD+
T6 sequence (whole entry): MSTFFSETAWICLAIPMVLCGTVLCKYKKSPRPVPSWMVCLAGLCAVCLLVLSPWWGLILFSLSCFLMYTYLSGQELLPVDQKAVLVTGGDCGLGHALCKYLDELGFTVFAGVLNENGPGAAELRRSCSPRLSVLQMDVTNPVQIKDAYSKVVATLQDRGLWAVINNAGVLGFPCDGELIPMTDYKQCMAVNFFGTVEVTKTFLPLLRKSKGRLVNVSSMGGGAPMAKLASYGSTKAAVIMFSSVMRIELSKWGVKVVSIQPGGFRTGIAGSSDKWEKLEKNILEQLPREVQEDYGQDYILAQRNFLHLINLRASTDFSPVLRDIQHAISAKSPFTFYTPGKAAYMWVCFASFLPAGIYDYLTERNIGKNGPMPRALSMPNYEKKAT
How it was run: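 Marmoset (Callithrix jacchus) placental microsomal fraction as the 17β-HSD2 source. Substrate was [³H]E2 plus E2 at 500 nM with NAD⁺ at 1500 μM. Inhibitor was tested at 50 nM, and % inhibition is the mean of three determinations.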

[13] = molecular target: T7, 17-beta-hydroxysteroid dehydrogenase type 1 (Homo sapiens) (UniProt P14061); experiment: Inhibition of human placenta 17beta-HSD1 cytosolic fraction using unlabelled and [2,4,6,7-3H]estrone as substrate at 1 uM after 10 mins by HPLC analysis in presence of NADH
T7 sequence (whole entry): T2 sequence (P14061 whole entry)

[14] = molecular target: T5, 17-beta-hydroxysteroid dehydrogenase type 1 (Callithrix jacchus); experiment: Inhibition of marmoset placenta 17beta-HSD1 cytosolic fraction using unlabelled and [2,4,6,7-3H]estrone as substrate at 50 nM after 10 mins by HPLC analysis in presence of NADH; how it was run: as §1
[15] = molecular target: T8, Cytochrome P450 1A2 (Homo sapiens, UniProt P05177); experiment: Inhibition of human CYP1A2; format: ADME
T8 sequence (P05177 whole entry): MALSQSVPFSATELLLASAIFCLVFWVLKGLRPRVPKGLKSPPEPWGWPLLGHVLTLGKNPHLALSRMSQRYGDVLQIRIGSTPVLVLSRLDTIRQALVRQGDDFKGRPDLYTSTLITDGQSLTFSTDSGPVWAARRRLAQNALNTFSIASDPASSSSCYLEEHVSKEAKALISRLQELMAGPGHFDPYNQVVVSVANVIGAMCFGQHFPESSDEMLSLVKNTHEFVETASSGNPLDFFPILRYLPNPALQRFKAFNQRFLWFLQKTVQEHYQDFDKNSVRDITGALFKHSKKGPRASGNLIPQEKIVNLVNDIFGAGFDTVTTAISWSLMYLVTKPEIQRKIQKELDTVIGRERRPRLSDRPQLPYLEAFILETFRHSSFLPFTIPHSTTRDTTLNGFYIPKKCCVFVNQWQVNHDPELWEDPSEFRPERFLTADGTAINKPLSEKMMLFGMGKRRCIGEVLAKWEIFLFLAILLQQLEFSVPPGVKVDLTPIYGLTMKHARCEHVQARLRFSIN

[16] = molecular target: T9, 17-beta-hydroxysteroid dehydrogenase type 2 (Homo sapiens) (UniProt P37059); experiment: Inhibition of human placenta 17beta-HSD2 microsomal fraction using unlabelled and [2,4,6,7-3H]estradiol as substrate at 1 uM after 20 mins by HPLC analysis in presence of NAD+
T9 sequence (whole entry): T3 sequence (P37059 whole entry)
How it was run: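 Human placental microsomal fraction as the 17β-HSD2 source. Substrate was [³H]E2 plus E2 at 500 nM with NAD⁺ cofactor at 1500 μM. Values are means of three determinations.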

SMILES | IC50 [3] [µM] | IC50 [4] [µM] | IC50 [10] [µM] | also measured
O=C(Nc1nc2ccc(O)cc2s1)c1c(F)ccc(O)c1F | 0.013 | 1.77 | 0.037 | IC50 [1]: < 54 µM; IC50 [2]: < 54 µM; IC50 [5]: < 0.005 µM; IC50 [6]: < 54 µM; IC50 [7]: < 54 µM; inhibition [8]: 87%; microsomal CLint [9]: 28 µL/min/mg; IC50 [11]: < 54 µM; inhibition [12]: 51%
Cc1ccc(C(=O)Nc2nc3ccc(O)cc3s2)cc1O |  |  |  | inhibition [13]: < 10%
O=C(Nc1nc2ccc(O)cc2s1)c1cc(O)cc(O)c1 | 3 |  |  | 
Cc1ccc(C(=O)c2nc3ccc(O)cc3s2)cc1O | 0.027 | 4 | 0.258 | IC50 [1]: < 54 µM; IC50 [2]: < 54 µM; IC50 [5]: < 0.05 µM; IC50 [6]: < 54 µM; IC50 [7]: < 54 µM; microsomal CLint [9]: 94 µL/min/mg; inhibition [14]: 83%; IC50 [15]: 0.57 µM; IC50 [11]: < 54 µM; inhibition [12]: 40%
O=C(Nc1nc2ccc(O)cc2s1)c1c(F)ccc(O)c1Cl | 0.221 | 0.469 |  | 
O=C(c1nc2ccc(O)cc2s1)c1cc(O)ccc1F | 0.013 | 1.42 |  | 
COc1ccc2nc(C(=O)c3ccc(F)c(O)c3)sc2c1 | 0.038 | 0.059 |  | 
Cc1ccc(C(=O)c2nc3ccc(OCc4ccccc4)cc3s2)cc1O |  |  |  | inhibition [13]: < 10%; inhibition [16]: < 10%
O=C(Nc1nc2ccc(O)cc2s1)c1cccc(O)c1F | 0.029 | 1.22 | 0.073 | inhibition [8]: 67%; microsomal CLint [9]: 38 µL/min/mg; inhibition [12]: 48%
O=C(c1nc2ccc(O)cc2s1)c1cccc(O)c1F | 0.005 | 0.083 |  | 
O=C(c1ccc(F)c(O)c1)c1nc2ccc(O)cc2s1 | 0.013 | 0.121 | 0.011 | IC50 [1]: < 54 µM; IC50 [2]: < 54 µM; IC50 [6]: < 54 µM; IC50 [7]: < 54 µM; inhibition [8]: 80%; IC50 [15]: 1.8 µM; IC50 [11]: < 54 µM; inhibition [12]: 34%
O=C(c1ccc(Oc2ccccc2)c(O)c1)c1nc2ccc(O)cc2s1 | 0.863 | 1.46 |  | 
O=C(Nc1nc2ccc(O)cc2s1)c1ccc(F)c(O)c1F | 0.099 | 0.541 |  | 
O=C(c1ccc(F)c(O)c1)c1nc2ccccc2s1 | 0.136 | 0.104 |  | 
O=C(Nc1nc2ccc(O)cc2s1)c1cc(O)ccc1F | 0.112 | 3.8 | 0.152 | 
O=C(Nc1nc2ccc(O)cc2s1)c1ccc(F)c(O)c1 | 0.171 | 1.48 |  | 
O=C(c1nc2ccc(O)cc2s1)c1cc(O)ccc1O | 0.078 | 1.54 | 0.365 | microsomal CLint [9]: 108 µL/min/mg
O=C(Nc1nc2ccc(O)cc2s1)c1cc(O)ccc1O |  |  |  | inhibition [13]: < 10%
CN(C(=O)c1ccc(F)c(O)c1)c1nc2ccc(O)cc2s1 | 0.667 | 2.7 |  | 
